Results on 1 molecule are retold here after ChEMBL document CHEMBL2163325, “Discovery of phosphoinositide 3-kinases (PI3K) p110β isoform inhibitor 4-[2-hydroxyethyl(1-naphthylmethyl)amino]-6-[(2S)-2-methylmorpholin-4-yl]-1H-pyrimidin-2-one, an effective antithrombotic agent without associated bleeding and insulin resistance” (Bioorg Med Chem Lett, 2012).

One may read the IC50 as the point on the concentration scale where inhibition reaches its midpoint. As usually defined, the EC50 is the concentration needed to bring the measured effect to its halfway point.

Data set [1] has as its target Phosphatidylinositol 4,5-bisphosphate 3-kinase catalytic subunit alpha isoform (Homo sapiens, UniProt P42336). Put plainly: Inhibition of human recombinant His6-tagged PI3K p110alpha expressed in baculovirus infected cells using DiC8-PI(4,5)P2 as substrate after 20 mins by AlphaScreen assay. (In Alpha technology, singlet oxygen from a donor bead excites a nearby acceptor bead.)

Data set [2] concerns the target T1, A-type voltage-gated potassium channel KCND3 (Homo sapiens, UniProt Q9UK17).
T1 sequence (Q9UK17 whole entry): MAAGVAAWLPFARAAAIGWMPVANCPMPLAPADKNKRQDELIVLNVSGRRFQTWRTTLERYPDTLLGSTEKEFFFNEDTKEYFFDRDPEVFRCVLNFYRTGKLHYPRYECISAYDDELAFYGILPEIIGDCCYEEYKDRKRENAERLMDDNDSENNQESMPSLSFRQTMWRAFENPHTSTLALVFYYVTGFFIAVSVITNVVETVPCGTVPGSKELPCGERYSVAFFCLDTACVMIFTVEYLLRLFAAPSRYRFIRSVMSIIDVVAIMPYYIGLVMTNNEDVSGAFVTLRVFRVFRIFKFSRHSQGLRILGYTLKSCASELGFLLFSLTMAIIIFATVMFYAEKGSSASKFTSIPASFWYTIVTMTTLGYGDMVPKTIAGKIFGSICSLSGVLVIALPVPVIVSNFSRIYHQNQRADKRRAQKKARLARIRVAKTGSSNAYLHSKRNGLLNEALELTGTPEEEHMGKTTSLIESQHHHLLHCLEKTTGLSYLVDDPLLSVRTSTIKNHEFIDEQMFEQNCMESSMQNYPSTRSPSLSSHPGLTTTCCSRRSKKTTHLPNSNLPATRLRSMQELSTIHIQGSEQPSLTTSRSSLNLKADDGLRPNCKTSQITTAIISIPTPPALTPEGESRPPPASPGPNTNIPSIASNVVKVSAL
Put plainly: Inhibition of human KV4.3 expressed in CHO cells at 31.6 uM by patch clamp assay. It counts as cell-based. (In general: The patch-clamp technique gives a direct electrical read-out from membranes.)

Data set [3] relates to Canis familiaris. Put plainly: Antithrombotic activity in Beagle dog assessed as concentration required to increase bleeding time by 2 fold at 15.8 to 591.8 ug/kg, iv administered as bolus infusion for 1 min followed by 8.7 to 378.7 ug/kg/min, iv administered as continuous infusion for 29 mins measured up to 15 mins. It counts as functional, Canis lupus familiaris. In outline:
(§1)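 Anaesthetized, intubated, ventilated beagles (N = 2). Femoral artery intima damaged and flow reduced to give cyclic flow reductions. Control period vehicle iv (30% cyclodextrin). Then 5 ascending 30-min periods, each a bolus over 1 min plus continuous infusion for 29 min. Tongue incision bleeding time from 15 min, capped at 15 min. Blood at 20 min for ex vivo aggregation and plasma level. EC50 fitted sigmoidally; EC_BT:2 from an exponential fit.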

The test system of data set [4] is Canis familiaris. Nature of the data set: Ex-vivo antiplatelet activity in iv dosed Beagle dog whole blood assessed as inhibition of ADP-induced platelet aggregation administered as bolus infusion for 1 min followed by continuous infusion for 29 mins. It counts as functional, organism-based. To be noted: Canis lupus familiaris. In outline:
as §1

Sequence of Phosphatidylinositol 4,5-bisphosphate 3-kinase catalytic subunit alpha isoform (P42336 whole entry, canonical isoform): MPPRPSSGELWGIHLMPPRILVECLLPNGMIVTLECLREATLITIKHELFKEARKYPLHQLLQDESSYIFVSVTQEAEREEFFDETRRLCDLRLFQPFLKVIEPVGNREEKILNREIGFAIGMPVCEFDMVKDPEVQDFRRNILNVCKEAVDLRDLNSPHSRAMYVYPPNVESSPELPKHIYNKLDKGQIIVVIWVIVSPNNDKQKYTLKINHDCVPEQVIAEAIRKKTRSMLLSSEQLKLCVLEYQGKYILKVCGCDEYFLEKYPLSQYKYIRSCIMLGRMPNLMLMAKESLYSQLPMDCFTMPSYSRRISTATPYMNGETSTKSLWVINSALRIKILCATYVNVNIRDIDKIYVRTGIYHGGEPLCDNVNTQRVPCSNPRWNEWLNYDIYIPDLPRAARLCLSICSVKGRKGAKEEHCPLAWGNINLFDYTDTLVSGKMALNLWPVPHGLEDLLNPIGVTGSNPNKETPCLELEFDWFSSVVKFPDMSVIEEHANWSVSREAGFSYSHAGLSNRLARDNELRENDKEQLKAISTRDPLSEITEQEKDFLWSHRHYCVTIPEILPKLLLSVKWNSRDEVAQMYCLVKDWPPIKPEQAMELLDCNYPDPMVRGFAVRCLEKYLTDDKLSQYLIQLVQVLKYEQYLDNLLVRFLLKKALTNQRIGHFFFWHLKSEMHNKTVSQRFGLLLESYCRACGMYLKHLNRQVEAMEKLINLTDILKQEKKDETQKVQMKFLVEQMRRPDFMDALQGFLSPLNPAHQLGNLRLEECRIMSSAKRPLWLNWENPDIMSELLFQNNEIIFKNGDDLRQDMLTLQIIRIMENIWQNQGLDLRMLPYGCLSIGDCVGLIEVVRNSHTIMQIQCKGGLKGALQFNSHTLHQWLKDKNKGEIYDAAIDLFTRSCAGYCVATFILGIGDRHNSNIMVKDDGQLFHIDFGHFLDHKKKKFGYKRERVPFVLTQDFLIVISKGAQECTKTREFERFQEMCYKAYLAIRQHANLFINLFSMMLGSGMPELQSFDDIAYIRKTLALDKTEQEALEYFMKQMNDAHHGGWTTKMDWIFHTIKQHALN

As for `C[C@H]1CN(c2cc(N(CCO)Cc3cccc4ccccc34)[nH]c(=O)n2)CCO1`, in data set [1], the IC50 is 27.2 µM. Further, the “inhibition (INH)” value in data set [2] is listed as “Not Active”. Further, the Activity with Canis familiaris [3] worked out at 14.8 µM. In the data set on Canis familiaris [4], the EC50 stood at 1.1 µM and the inhibition entry is “Dose-dependent effect”.
